ChEMBL document CHEMBL3232870, “Discovery of 3-(4-methanesulfonylphenoxy)-N-[1-(2-methoxy-ethoxymethyl)-1H-pyrazol-3-yl]-5-(3-methylpyridin-2-yl)-benzamide as a novel glucokinase activator (GKA) for the treatment of type 2 diabetes mellitus” (Bioorg Med Chem, 2014)

Tests used:
Salmonella typhimurium = assay: Genotoxicity in Salmonella typhimurium TA98 assessed as increase in number of revertants at 1.5 to 5000 ug/plate by Ames test in absence of S9 fraction; type: toxicity, organism-based; conditions: salmonella enterica subsp. enterica serovar typhimurium
How it was run: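 Ames reverse mutation test by direct plate incorporation in S. typhimurium TA98 and TA100, with or without Aroclor 1254-induced rat liver S9 mix. Compound in DMSO at 1.5–5000 µg/plate, plated in top agar, incubated 37 °C for about 50 h, then revertant colonies counted. Plates were checked for precipitation and cytotoxicity. A positive was a reproducible, dose-related increase in revertants of more than 2-fold.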

Mus musculus = assay: Toxicity in fasting C57BL/J6 mouse assessed as glucose lowering effect at 50 mg/kg, po after 30 to 360 mins; type: organism-based; parameters: dose 50 mg/kg, route oral; conditions: in vivo
How it was run: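 Eight-week-old male C57BL/6 mice were fasted 6 h with free access to water, then dosed orally with compound or 0.5% methylcellulose vehicle, with no glucose challenge. Blood glucose was followed up to 360 min, n = 6 per group.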

[1] = Clearance in ICR mouse at 3 mg/kg, iv and 10 mg/kg, po; type: ADME, organism-based; conditions: in vivo
How it was run: (§1)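 Male ICR mice and 7-week-old SD rats received a 3 mg/kg intravenous bolus or a 10 mg/kg oral gavage dose. Plasma was deproteinized with acetonitrile (2 volumes) and compound measured by HPLC. Parameters came from noncompartmental analysis.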

[2] = Elimination half life in ICR mouse at 3 mg/kg, iv and 10 mg/kg, po; type: ADME, organism-based; conditions: in vivo, read-out: beta t1/2 (converted); how it was run: as §1
[3] = Tmax in ICR mouse at 3 mg/kg, iv and 10 mg/kg, po; type: ADME, organism-based; conditions: in vivo
How it was run: (§2)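 Male ICR mice and 7-week-old SD rats received a 3 mg/kg iv bolus or a 10 mg/kg oral gavage dose. Plasma was precipitated with 2 volumes of acetonitrile and analysed by HPLC. Parameters came from noncompartmental analysis.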

[4] = Oral bioavailability in Sprague-Dawley rat at 10 mg/kg; type: ADME, organism-based; conditions: in vivo; how it was run: as §2
[5] = Cmax in female Sprague-Dawley rat at 250 mg/kg, po measured on day 1; type: ADME, organism-based; parameters: dose 250 mg/kg, route oral; conditions: in vivo
How it was run: (§3)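 Sprague–Dawley rats, 5 weeks old at arrival, both sexes. Given the compound by oral gavage once daily for 14 days at 0, 250, 500 or 1000 mg/kg/day, with 0.5% methylcellulose as vehicle. Toxicokinetic parameters were determined on Day 1 and Day 14.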

[6] = Cmax in female Sprague-Dawley rat at 500 mg/kg, po measured on day 1; type: ADME, organism-based; parameters: dose 500 mg/kg, route oral; conditions: in vivo; how it was run: as §3
[7] = Tmax in male Sprague-Dawley rat at 250 mg/kg, po measured on day 14; type: ADME, organism-based; parameters: dose 250 mg/kg, route oral; conditions: in vivo
How it was run: (§4)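 Sprague–Dawley rats of both sexes, 5 weeks old at arrival, received daily oral gavage at 0, 250, 500 or 1000 mg/kg/day for 14 days. Vehicle was 0.5% methylcellulose at 10 mL/kg. Toxicokinetics were taken on Day 1 and Day 14. Necropsy was by Day 15. Testis was fixed in modified Davidson's fixative, paraffin-sectioned and H&E-stained, with histopathology on control and high-dose groups only.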

[8] = Tmax in male Sprague-Dawley rat at 1000 mg/kg, po measured on day 1; type: ADME, organism-based; parameters: dose 1000 mg/kg, route oral; conditions: in vivo; how it was run: as §4
[9] = Tmax in female Sprague-Dawley rat at 250 mg/kg, po measured on day 14; type: ADME, organism-based; parameters: dose 250 mg/kg, route oral; conditions: in vivo; how it was run: as §4
[10] = Tmax in female Sprague-Dawley rat at 1000 mg/kg, po measured on day 14; type: ADME, organism-based; parameters: dose 1000 mg/kg, route oral; conditions: in vivo; how it was run: as §4
[11] = AUC (0 to t) in female Sprague-Dawley rat at 500 mg/kg, po measured on day 1; type: ADME, organism-based; parameters: dose 500 mg/kg, route oral; conditions: plasma; how it was run: as §3
Rattus norvegicus [12] = assay: Toxicity in Sprague-Dawley rat assessed as seminiferous tubule vacuolation at 250 to 1000 mg/kg, po by hematoxylin and eosin staining-based microscopy; type: organism-based; parameters: dose 250-1000 mg/kg, route oral; conditions: in vivo; how it was run: as §4
Rattus norvegicus [13] = assay: Toxicity in Sprague-Dawley rat assessed as multinucleated giant cells in testis at 250 to 1000 mg/kg, po by hematoxylin and eosin staining-based microscopy; type: organism-based; parameters: dose 250-1000 mg/kg, route oral; conditions: in vivo; how it was run: as §4
Canis familiaris [14] = assay: Toxicity in Beagle dog assessed as testicular effect administered repeated dose level of 100 mg/kg/day, po administered on days 3, 6 and 8 by hematoxylin and eosin staining-based microscopy; type: organism-based, Canis lupus familiaris; parameters: route oral; conditions: in vivo
How it was run: (§5)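 Dogs received escalating oral doses of 100, 300 and 1000 mg/kg/day over 8 days (Days 3, 6 and 8 for each dose). Vehicle was 0.5% methylcellulose at 5 mL/kg. Two animals were necropsied at termination, and testes were fixed in modified Davidson's fixative, paraffin-embedded, H&E-stained and examined microscopically.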

Canis familiaris [15] = assay: Toxicity in Beagle dog assessed as testicular effect administered repeated dose level of 300 mg/kg/day, po administered on days 3, 6 and 8 by hematoxylin and eosin staining-based microscopy; type: organism-based, Canis lupus familiaris; parameters: route oral; conditions: in vivo; how it was run: as §5
Cytochrome P450 2C8 = target: T1, Cytochrome P450 2C8 (Homo sapiens, UniProt P10632); assay: Inhibition of CYP2C8 in human liver microsomes; type: ADME
T1 sequence (P10632 whole entry): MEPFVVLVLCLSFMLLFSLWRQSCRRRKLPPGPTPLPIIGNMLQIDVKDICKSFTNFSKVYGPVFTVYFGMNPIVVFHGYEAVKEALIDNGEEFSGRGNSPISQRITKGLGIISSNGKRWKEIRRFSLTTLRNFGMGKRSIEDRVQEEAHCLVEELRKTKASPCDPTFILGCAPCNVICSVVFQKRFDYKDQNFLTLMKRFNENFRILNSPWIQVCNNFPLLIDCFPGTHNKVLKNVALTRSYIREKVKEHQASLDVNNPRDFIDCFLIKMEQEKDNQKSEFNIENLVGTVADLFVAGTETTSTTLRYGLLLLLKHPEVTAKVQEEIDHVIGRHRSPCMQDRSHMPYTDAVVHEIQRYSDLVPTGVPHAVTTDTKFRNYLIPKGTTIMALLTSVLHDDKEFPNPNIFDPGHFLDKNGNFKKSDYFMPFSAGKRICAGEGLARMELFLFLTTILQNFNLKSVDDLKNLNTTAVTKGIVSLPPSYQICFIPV
How it was run: (§6)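 Pooled human liver microsomes at 0.25 mg/mL, each with a CYP-selective substrate and test compound up to 25 µM, preincubated at 37 °C. It is stopped on ice with ice-cold acetonitrile and centrifuged, and the supernatant is analysed by LC–MS/MS.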

Cytochrome P450 3A = Cytochrome P450 3A (Homo sapiens, UniProt P08684+P20815+Q9HB55+P24462); assay: Inhibition of CYP3A in human liver microsomes; type: ADME; how it was run: as §6
Cytochrome P450 3A4 = Cytochrome P450 3A4 (Homo sapiens, UniProt P08684); assay: Induction of CYP3A4 in human liver microsomes up to 25 to 50 uM; type: ADME
Cytochrome P450 2C9 = Cytochrome P450 2C9 (Homo sapiens, UniProt P11712); assay: Inhibition of CYP2C9 in human liver microsomes; type: ADME; how it was run: as §6
[16] = Metabolic stability in dog liver microsomes assessed as compound remaining after 1 hr relative to control; type: ADME, Canis lupus familiaris; conditions: read-out: Stability
How it was run: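 Liver microsomes from mouse, dog or human were incubated with compound for 1 h, and the percentage of compound remaining was determined.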

Chain of Cytochrome P450 3A4 (P08684 whole entry): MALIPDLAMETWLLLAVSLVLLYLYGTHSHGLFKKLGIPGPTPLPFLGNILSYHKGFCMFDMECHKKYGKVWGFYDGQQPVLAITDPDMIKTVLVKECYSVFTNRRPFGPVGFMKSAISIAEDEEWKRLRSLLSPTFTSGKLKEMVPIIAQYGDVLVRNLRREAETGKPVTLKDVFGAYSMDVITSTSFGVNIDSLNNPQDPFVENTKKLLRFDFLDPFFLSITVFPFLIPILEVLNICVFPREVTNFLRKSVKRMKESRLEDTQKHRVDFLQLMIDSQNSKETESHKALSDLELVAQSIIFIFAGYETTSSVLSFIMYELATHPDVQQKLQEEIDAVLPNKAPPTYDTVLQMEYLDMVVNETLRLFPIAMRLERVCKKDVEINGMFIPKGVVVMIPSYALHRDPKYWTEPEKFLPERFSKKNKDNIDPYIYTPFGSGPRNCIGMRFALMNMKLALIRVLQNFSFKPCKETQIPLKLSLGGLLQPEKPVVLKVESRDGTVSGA
Chain of Cytochrome P450 2C9 (P11712 whole entry): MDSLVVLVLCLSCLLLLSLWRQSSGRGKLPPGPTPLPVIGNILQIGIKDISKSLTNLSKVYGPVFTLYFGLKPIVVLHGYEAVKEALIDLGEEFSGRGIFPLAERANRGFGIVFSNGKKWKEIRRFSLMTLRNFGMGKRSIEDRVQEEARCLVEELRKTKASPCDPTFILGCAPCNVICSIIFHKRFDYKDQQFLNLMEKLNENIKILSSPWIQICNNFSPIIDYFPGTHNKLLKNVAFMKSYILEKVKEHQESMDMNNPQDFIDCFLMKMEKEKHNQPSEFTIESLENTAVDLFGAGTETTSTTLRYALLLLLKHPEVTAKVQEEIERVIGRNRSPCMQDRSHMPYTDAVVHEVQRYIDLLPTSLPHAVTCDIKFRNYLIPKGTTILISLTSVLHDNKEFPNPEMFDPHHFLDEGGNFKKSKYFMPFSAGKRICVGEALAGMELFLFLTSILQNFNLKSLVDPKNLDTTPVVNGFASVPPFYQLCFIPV

- clearance [1]: 3.33 mL/min/kg
- half-life [2]: 1.4 h
- Tmax [3]: 0.25 h
- bioavailability [4]: 22%
- Cmax [5]: 3450 ng/mL
- Cmax [6]: 4300 ng/mL
- Tmax [7]: 3 h
- Tmax [8]: 4 h
- Tmax [9]: 1.3 h
- Tmax [10]: 2.7 h
- AUC(0-t) [11]: 19800 ng·h/mL
- inhibition (INH) (Cytochrome P450 2C8): Not Active
- inhibition (INH) (Cytochrome P450 3A): Not Active
- Activity (Cytochrome P450 3A4): Not Active
- IC50 (Cytochrome P450 2C9): 5.2 µM
- remaining at 1 h [16]: > 60%
SMILES: COCCOCn1ccc(NC(=O)c2cc(Oc3ccc(S(C)(=O)=O)cc3)cc(-c3ncccc3C)c2)n1
- Activity (Salmonella typhimurium): Non-toxic
- Activity (Mus musculus): Toxic
- Activity (Rattus norvegicus [12]): Non-toxic
- Activity (Rattus norvegicus [13]): Non-toxic
- Activity (Canis familiaris [14]): Non-toxic
- Activity (Canis familiaris [15]): Non-toxic
